# Beta2AR agonist: beta2AR agonists driving receptor internalization, primary screen, cell-based, FAP fluorogen, flow cytometry. Beta-2 adrenergic receptor (Homo sapiens), P07550. Am2.2-beta2AR cells. response, % (concentration not given with the values). 340,000 compounds, 0.43% hits;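 active means response above a set limit, near 3 SD of response in nonfluorescent compounds, cut at about 42% in these data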
# Target sequence (P07550 whole entry, looked up): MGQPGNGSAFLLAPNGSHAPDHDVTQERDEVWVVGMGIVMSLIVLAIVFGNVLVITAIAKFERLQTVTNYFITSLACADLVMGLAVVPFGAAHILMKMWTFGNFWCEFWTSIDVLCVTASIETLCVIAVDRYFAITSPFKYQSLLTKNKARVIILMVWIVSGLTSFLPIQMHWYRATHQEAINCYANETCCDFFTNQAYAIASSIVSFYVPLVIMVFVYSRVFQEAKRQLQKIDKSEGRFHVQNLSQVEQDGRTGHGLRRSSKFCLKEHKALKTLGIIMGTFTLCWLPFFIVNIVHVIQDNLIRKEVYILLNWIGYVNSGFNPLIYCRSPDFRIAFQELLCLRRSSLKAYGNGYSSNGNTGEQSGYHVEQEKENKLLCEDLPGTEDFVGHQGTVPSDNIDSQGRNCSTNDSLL
# XBP1 UPR activ: activators of adaptive XBP1 UPR arm, primary screen, cell-based, CHO-XBP1 luciferase reporter, luminescence, uHTS; AID 463104, 2010; activation, % at 20 µM; 330,000 compounds, 0.33% hits; IRE1-XBP1 UPR activation; percent of tunicamycin response, DMSO as zero;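 active means versus positive control, 20 µM dose yields 30% or more activation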
#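 Signal: luciferase luminescence; Assay system: CHO-XBP1 luciferase reporter cells; Amount: one thousand reporter cells per well; Dosing: 20 µM single concentration, DMSO 1%; Benchmarks: high control tunicamycin 10 µg/mL final, low control DMSO vehicle only; Schedule: 6 h compound exposure at 37 °C, 5% CO2; Evaluation: percent activation relative to tunicamycin reference.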
# T cell modulator: modulators of CD8 T cell-vesicle binding, primary screen, mouse 2C CD8+ T cells, flow cytometry; 330,000 compounds, 0.068% hits; AID 2052, 2009; 2C CD8+ T cell-vesicle binding; hits give low values; response (vesicle binding), % at 7 µM;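 active means response, share of CD8 T cells binding vesicles, and their 90th percentile fluorescence all below set limits, cut at about 80% in these data, passing the limit was not always enough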;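 further: values below 100% mean blocked vesicle binding to the CD8+ T cells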
#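 Read-out – percent CD8+ FL2 mean versus row control · System – murine 2C transgenic CD8+ T lymphocytes · Times – 1.5 h cell–vesicle binding at 37 °C, then 20 min icy labelling · Control set – naked vesicles low, QL9 vesicles with vehicle high · Detection – cytometric PE anti-B7-1 and Alexa647 anti-CD8 signals after 1% paraformaldehyde fixation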
# UPR CHOP act: activators of apoptotic CHOP UPR arm, primary screen, cell-based, CHO-CHOP luciferase reporter, luminescence, uHTS; UPR activation; percent of tunicamycin response over DMSO baseline; 330,000 compounds, 0.34% hits; activation, % at 10 µM;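 active means at 10 µM dose, activation of 40% or more, normalized to positive control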
#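 Test system: CHO-CHOP cells, stable luciferase reporter of PERK-eIF2a-CHOP signalling | Quantity: 500 CHO-CHOP cells per well | Buffer or medium: F12 plus 10% serum | Compound dosing: 10 µM single point, 0.5% DMSO | Schedule: 6 h compound treatment, 37 °C | Signal: Luciferase luminescence | Control set: Tunicamycin high control, DMSO low control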
# Beta2AR ag CP1: beta2AR agonists via receptor internalization, confirmation, cell-based, FAP fluorogen, flow cytometry, single point, cherry pick 1. AID 540358, 2011. 1,100 compounds, 25% hits. percent response (surface receptor), % at 10 µM. Am2.2-beta2AR cells, FAP surface receptor; hits give low values. shares compounds with Beta2AR agonist;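 active means surface receptor percent response at or below 58%, roughly 3 SD from nonfluorescent compounds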
# B2AR FAP counter: flagged in Am2.2 fluorescence counterscreen for beta-2AR agonists | shares compounds with Beta2AR agonist | Am2.2 cells, FAP fluorogen flow cytometry; hits give low values | calls only at 10 µM | 1,100 tested, under 10 active;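 active means percent response below a set limit in fluorescence channel 1 and below 50% in channel 8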
# Hits are given with their value; i = inactive; nt = no result shown; + = active, no number. In the library only some 1% were active in any assay of this set; here they are far more common.
SMILES,Beta2AR agonist,XBP1 UPR activ,T cell modulator,UPR CHOP act,Beta2AR ag CP1,B2AR FAP counter
CCCc1cc(=O)[nH]c(SCC(=O)c2cc(C)n(CC(F)(F)F)c2C)n1,i,i,i,i,nt,nt
O=C(NCCOc1ccccc1)c1cncc(Br)c1,i,i,i,i,nt,nt
Nc1cc(N)nc(SCc2cc([N+](=O)[O-])cc3c2OCOC3)n1,54.6,i,i,i,10.0,i
CCNCc1ccccc1OCc1ccccc1,i,i,i,i,nt,nt
COc1ccc(C(CCNCc2ccc(N(C)C)cc2)c2ccccc2)cc1 (stereo unspecified),i,i,i,i,i,i
O=c1c2ccccc2nc2n1C(CSc1ccc(Br)cc1)CN2 (stereo unspecified),i,i,i,i,nt,nt
Cc1cccc(C)c1NC(=O)Cn1nnc(-c2ccc(N3CCOCC3)cc2)n1,i,i,i,i,i,i
COC(=O)Cn1c(=NC(=O)c2sc3ccccc3c2Cl)sc2cc(S(N)(=O)=O)ccc21,i,i,i,i,nt,nt
COc1ccc(-c2nn(-c3ccccc3)cc2/C=N/O)cc1,i,i,i,i,nt,nt
O=C(O)c1cc(O)ccc1NC(=O)c1cccc2ccccc12,69.1,i,i,i,i,i
COC(=O)CSc1nc(N)c(C#N)c(-c2ccc(O)cc2)c1C#N,67.2,i,i,i,i,i
CCCN(CCC)C(=O)c1ccc2nc(-c3ccc(OC)c(OC)c3)c(-c3ccc(OC)c(OC)c3)nc2c1,43.0,i,i,i,i,i
CCc1ccc(Sc2cc(C(=O)NCCN3CCOCC3)c3ccccc3n2)cc1,i,i,i,i,nt,nt
NC(=O)c1cc2c3ccccc3ccn2c1-c1ccccc1,42.5,nt,i,nt,i,i
CCOC(=O)c1ccc(NC(=O)Cn2nnc(-c3ccccc3C)n2)cc1,i,i,i,i,i,i
CCCN(CCC)S(=O)(=O)c1ccc(Cl)c([N+](=O)[O-])c1,43.6,i,i,i,i,i
CCCCn1c(SCC(=O)Nc2cc(C)on2)nnc1-c1cccs1,i,i,i,i,nt,nt
COc1ccc([C@H](C)NC[C@H](O)c2ccc(O)c(NC=O)c2)cc1,i,i,i,i,11.9,i
c1ccc(-c2nc(NCCCn3ccnc3)c3oc4ccccc4c3n2)cc1,i,i,i,i,nt,nt
N=c1n(CC(=O)c2ccc([N+](=O)[O-])cc2)c2ccccc2n1Cc1ccccc1Cl,93.5,nt,i,nt,24.4,+
CC(C)NC(=O)CN1CCN(C(=O)c2ccc3oc(CCCc4ccccc4)nc3c2)CC1,i,i,i,i,nt,nt
Fc1cccc(CCN2CCNC[C@@H]2Cc2ccccc2)c1,i,i,i,i,nt,nt
COc1ccc(C(CCNCc2ccc(OC)c(OC)c2)c2ccc(F)cc2)cc1 (stereo unspecified),i,i,i,i,i,i
CN(Cc1cccs1)c1nc(-c2cccnc2)nc2ccccc12,102.7,i,i,i,2.7,i
CN(C)CC/C=C1\c2ccccc2Sc2ccc(Cl)cc21,53.1,i,i,i,i,i
N#CC1(Nc2cccc(Cl)c2)CCCC1,i,nt,nt,nt,nt,nt
Cc1ccc(OCCNC(=O)c2ccc3c(c2)OCO3)cc1,i,i,i,i,nt,nt
COc1ccc(NC(=O)/C(C#N)=C\c2ccc(Br)o2)cc1,i,i,i,i,nt,nt
CCCOc1ccc(-c2nnn(CC(=O)Nc3cccc(C(=O)OC)c3)n2)cc1,i,i,i,i,i,i
CNCC[C@H](Oc1cccc2ccccc12)c1cccs1,49.6,i,i,i,i,i

# Screening results from PubChem BioAssay.
